Assay results reported in PubChem BioAssay AID449763 (Sanford-Burnham Center for Chemical Genomics, 2010).
Hit rate of the full screen: of about 330,000 compounds, about 1,100 (0.33%) were called active.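 The calls were made as follows: active = at 10 µM dose, activation of 40% or more, normalized to positive control; inactive = the rest.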 The sample as a whole holds a higher share of actives than the screen did.

test: activators of apoptotic CHOP UPR arm, primary screen, cell-based, CHO-CHOP luciferase reporter, luminescence, uHTS (AID 449763); details: at 10 µM, hits give high values, percent of tunicamycin response over DMSO baseline;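 also: 100% = tunicamycin at 10 µg/mL and 0% = DMSO alone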
Outline: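 Dosing – one dose, 10 µM in 0.5% DMSO · System – CHO-CHOP cells, stable luciferase reporter of PERK-eIF2a-CHOP signalling · Input – 500 cells/well · Control set – tunicamycin 10 µg/mL final as positive, DMSO-only wells as negative · Timing – 6 h compound treatment, 37 °C · Measure – % activation vs tunicamycin · Technique – luminescence read with Steady-Glo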

SMILES | activation
COc1ccccc1/C=N/N1CCN(Cc2ccccc2Cl)CC1 | -0.532% (inactive)
Cn1cc(CN2CCC(C(O)CCc3ccccc3)CC2)c(-c2ccccc2F)n1 (configuration not stated) | -1.46% (inactive)
C=C(C)CNC(=S)Nc1ccc(S(=O)(=O)Nc2cnc3ccccc3n2)cc1 | -2.1% (inactive)
Cc1occc1C(=O)NC1CCCN(Cc2ccc(CC(C)C)cc2)C1 (configuration not stated) | 1.93% (inactive)
O=C(CSc1cccc2cccnc12)N/N=C/c1cccnc1 | 227% (active)
CCOc1cc(N2CCOCC2)c(OCC)cc1NC(=O)C1=NN(c2cccc(C)c2)C(=O)CC1 | 1.02% (inactive)
COc1ccc(S(=O)(=O)N2CCOCC2)cc1NC(=O)CSc1ncnc2ccccc12 | -1.54% (inactive)
CNC(=O)c1sc(NCc2ccccc2OC)nc1C | -3.17% (inactive)
N#Cc1ccc(Oc2cc(C(F)(F)F)nc(-c3ccccn3)n2)cc1 | -0.253% (inactive)
Cn1nccc1NC(=O)Nc1ccc(OC(F)(F)F)cc1 | 0.489% (inactive)
CCOC(=O)c1ccc(NC(=O)c2nc[nH]c2C(=O)N[C@@H](CCCCNC(=O)OC(C)(C)C)C(=O)OC(C)(C)C)cc1 | 2.33% (inactive)
Cc1onc(C(=O)NCc2ccc(F)cc2)c1[N+](=O)[O-] | -0.611% (inactive)
CC(=O)/C(=N\Nc1ccc(Cl)cc1Cl)Sc1cccc2cccnc12 | 184% (active)
CCCOC1CCCN(Cc2cn(C)nc2-c2ccccc2F)C1 (configuration not stated) | 44.6% (active)
CC(C)(C)C(=O)OCc1nc(-c2ccc(O)c(O)c2)cs1 | 170% (active)
CC(C)NC(=S)N1CCN(S(C)(=O)=O)CC1 | 0.831% (inactive)
O=C(Cc1ccccc1)NC(=S)Nc1ccc(N2CCCCC2)cc1 | 0.603% (inactive)
Nc1nc(O)c(CC(=O)O)s1 | -0.635% (inactive)
CCOc1ccccc1CN1CCN(C2CCC2)CC1CCO (configuration not stated) | 1.34% (inactive)

SMILES | activation
NS(=O)(=O)c1ccc(CCNS(=O)(=O)c2cccc3cccnc23)cc1 | 0.112% (inactive)
Cc1ccc(C(=O)N/C(=C/c2ccc(-c3cccc([N+](=O)[O-])c3)o2)C(=O)NCCCN(C)C)cc1 | -0.289% (inactive)
COc1ccccc1N1CCN(CC(=O)NCCc2ccc(S(N)(=O)=O)cc2)CC1 | -1.28% (inactive)
CCN(C(=O)COC(=O)/C=C/c1nc2ccccc2s1)C1CCS(=O)(=O)C1 (configuration not stated) | 0.0282% (inactive)
CCOC(=O)CCc1c(C)c(C#N)c2[nH]c3ccccc3n2c1=O | -1.06% (inactive)
O=[N+]([O-])c1ccccc1S(=O)(=O)Nc1cccc2cccnc12 | 428% (active)
Cc1c(CN2CCC(n3nccc3NC(=O)CCc3ccccc3)CC2)cnn1C | 1.65% (inactive)
COc1ccc(C(C[N+](=O)[O-])n2nc(C)cc2C)cc1 (configuration not stated) | 59.5% (active)
CC1CC2=C(CC1/C=N/NC(N)=S)C(C)(C)CCC2 (configuration not stated) | 67.6% (active)
COc1ccc(C(=O)NCC(=O)N/N=C/c2cccnc2)cc1 | 2.52% (inactive)
CCCCOc1ccc(N(CC(=O)NCC2CCCO2)C(=O)CCC(=O)Nc2cc(C)ccn2)cc1 (configuration not stated) | -1.23% (inactive)
Oc1c(CN2CCCC2)cc(COCc2ccccc2)c2cccnc12 | 37.6% (inactive)
O=C(NCc1ccc(Cl)cc1)c1cc(=O)nc2sc(-c3ccccc3)nn12 | -2.04% (inactive)
O=C(c1c(F)cccc1F)N1CCN(S(=O)(=O)c2ccc3c(c2)OCCO3)CC1 | 2.02% (inactive)
O=C1CC(c2ccccc2)CC(O)=C1C=NCCN1CCOCC1 (configuration not stated) | -2.31% (inactive)
Cc1ccc2oc(=O)c3cnn(CC(=O)N(Cc4ccco4)C4CCCCC4)c3c2c1 | 0.347% (inactive)
Cc1ccc(NC(=S)NCCc2ccc(Cl)cc2)c(C)c1 | 1.96% (inactive)
O=C(Nc1ccc(N2CCN(C(=O)c3ccccc3)CC2)c(Cl)c1)c1cccnc1 | 0.424% (inactive)
C[C@H](CO)N1C[C@H](C)[C@@H](CN(C)C(=O)NC2CCCCC2)Oc2ccc(NC(=O)c3ccncc3)cc2C1=O | 2.08% (inactive)

SMILES | activation
COC(=O)[C@]1(C)N[C@H](CN(C)C(=O)c2ccc(C(C)(C)C)cc2)[C@@H]2C(=O)N(C)C(=O)[C@@H]21 | 2.43% (inactive)
Cc1cccc(NC(=O)CSC(N)=O)c1C | -0.357% (inactive)
COc1c(C)cc(C(=O)C2CCCN(S(=O)(=O)c3c(C)noc3C)C2)cc1C (configuration not stated) | 3.35% (inactive)
Cc1cc(C)nc(S/C=C/C(=O)c2ccccc2)n1 | 64.1% (active)
CC(C(=O)O)n1cnc2sc3c(c2c1=O)CCCC3 (configuration not stated) | -0.91% (inactive)
O=C(COc1ccccc1O)NC1CCCC1 | 3.04% (inactive)
CN(C)c1ccc(/C=N/Nc2cc(N3CCOCC3)nc(N3CCOCC3)n2)cc1 | -1.02% (inactive)
N#Cc1ccc(Oc2ccc(C(F)(F)F)cc2NC(=O)c2ccc(F)cc2)cc1 | -0.147% (inactive)
O=C1C=C(c2cccc(Cl)c2)C[C@@H](c2ccc(F)cc2)C1 | -0.428% (inactive)
COC(=O)c1sccc1NN1C(=O)c2ccccc2C1=O | -0.357% (inactive)
CN1CCNC(=O)C1CC(=O)N1CC=C(c2ccc(F)cc2)CC1 (configuration not stated) | -1.29% (inactive)
Cc1c(NC(=O)CSc2nnc(-c3cccnc3)n2N)c(=O)n(-c2ccccc2)n1C | 0.658% (inactive)
CCCCn1nc(C(=O)N2CCc3ccccc32)c2ccccc2c1=O | -1.34% (inactive)
CCn1nc(C)c(CNC(=O)C2CCC(=O)N(Cc3cccc(F)c3)C2)c1C (configuration not stated) | 0.585% (inactive)
CCC(=O)Nc1sc(C(=O)Nc2ccccc2)c(C)c1C(=O)OC | -0.316% (inactive)
CCOCCCn1c(NN)nc2ccccc2c1=O | 1.17% (inactive)
CC1(C)CCSC(/C=C/c2ccccc2)=N1 | 57.7% (active)
Cc1c(NC(=O)CSc2cccc3cccnc23)c(=O)n(-c2ccccc2)n1C | 163% (active)
NC(=O)C1CCN(C(=O)COc2ccc3c4c(c(=O)oc3c2)CCC4)CC1 | 1.77% (inactive)
